Calls of active or inactive are those of the source. The rule behind the calls is not given here.
Columns and labels:
D(2) dopamine receptor [1] = target: T1, D(2) dopamine receptor (Rattus norvegicus, UniProt P61169); assay: Binding affinity against Dopamine receptor D2 using [3H]spiperone as radioligand
Method in brief: (§1)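 Rat striatal membranes (male Sprague-Dawley, 150–250 g), washed three times in 50 mM Tris-HCl pH 7.7. 0.2–0.4 nM [3H]spiperone with 100 mM NaCl and 3 mM MgCl2, about 2 mg tissue, 15 min at 37 °C. Nonspecific binding defined with 1 μM haloperidol. Bound ligand collected by filtration onto PEI-treated glass fiber filters and counted by scintillation. Competition curves fitted iteratively.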

[2] = target: Sigma non-opioid intracellular receptor 1 (Rattus norvegicus, UniProt Q9R0C9); assay: In vitro for binding affinity against sigma receptor using [3H](+)-3-PPP as radioligand
Sigma non-opioid intracellular receptor 1, sequence (Q9R0C9 whole entry): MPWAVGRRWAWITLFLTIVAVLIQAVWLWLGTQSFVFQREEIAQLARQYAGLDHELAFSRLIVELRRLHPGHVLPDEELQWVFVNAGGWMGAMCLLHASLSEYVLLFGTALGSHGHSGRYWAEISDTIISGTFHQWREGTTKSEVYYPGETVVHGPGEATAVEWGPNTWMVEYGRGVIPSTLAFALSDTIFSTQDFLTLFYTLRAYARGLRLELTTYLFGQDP
Method in brief: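 Whole rat brain membranes (male Sprague-Dawley) in 50 mM Tris-HCl pH 8.0. Nonspecific binding defined with 1 μM haloperidol. Rapid filtration onto PEI-treated glass fiber filters, scintillation counting. IC50 from iterative curve fitting.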

Rattus norvegicus [3] = species: Rattus norvegicus; assay: Effective dose required for DOPA accumulation (presynaptic dopaminergic effect) in rat; I is inactive; type: functional, organism-based
Method in brief: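 Male Sprague-Dawley rats (200–300 g); drug in saline given sc. DOPA measured by HPLC with electrochemical detection in each brain area. Dose-response curves used four to six dose levels per substance and area.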

Rattus norvegicus [4] = assay: post-synaptic dopaminergic effect was assessed by the increase in locomotor activity at 30 min time interval by 200 umol/kg dosage administration; type: functional
[5] = test system: Dopamine D2 receptor (Rattus norvegicus); assay: Effective dose required for DOPA accumulation (presynaptic dopaminergic effect) in rat
[6] = target: D(2) dopamine receptor (Rattus norvegicus) (UniProt P61169); assay: Tested in vivo for binding affinity against Dopamine receptor D2 using nonradiolabeled 5,6-di-n-Pr-ADTN; type: organism-based; set-up: concentration or dose not given beside the values
D(2) dopamine receptor (Rattus norvegicus), sequence (P61169 whole entry): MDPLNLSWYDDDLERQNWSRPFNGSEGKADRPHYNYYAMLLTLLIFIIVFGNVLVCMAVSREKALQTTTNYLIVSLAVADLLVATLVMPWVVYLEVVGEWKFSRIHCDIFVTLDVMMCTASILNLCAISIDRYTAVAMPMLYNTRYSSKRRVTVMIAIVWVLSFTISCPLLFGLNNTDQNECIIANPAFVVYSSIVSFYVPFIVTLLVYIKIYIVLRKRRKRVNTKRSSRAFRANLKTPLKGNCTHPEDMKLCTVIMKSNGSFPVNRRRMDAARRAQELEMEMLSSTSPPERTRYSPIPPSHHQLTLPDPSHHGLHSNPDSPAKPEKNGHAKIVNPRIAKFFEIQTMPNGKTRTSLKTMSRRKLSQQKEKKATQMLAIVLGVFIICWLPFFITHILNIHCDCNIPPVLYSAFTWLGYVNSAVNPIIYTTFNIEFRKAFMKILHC

Rattus norvegicus [7] = assay: post-synaptic dopaminergic effect was assessed by the increase in locomotor activity at 30 min time interval by 13 umol/kg dosage administration; type: functional
Rattus norvegicus [8] = assay: post-synaptic dopaminergic effect was assessed by the increase in locomotor activity at 30 min time interval by 3.1 umol/kg dosage administration; type: functional
Rattus norvegicus [9] = assay: post-synaptic dopaminergic effect was assessed by the increase in locomotor activity at 30 min time interval by 53 umol/kg dosage administration; type: functional
Rattus norvegicus [10] = assay: post-synaptic dopaminergic effect was assessed by the increase in locomotor activity at 30 min time interval by 25 umol/kg dosage administration; type: functional
Rattus norvegicus [11] = assay: post-synaptic dopaminergic effect was assessed by the increase in locomotor activity at 30 min time interval by 106 umol/kg dosage administration; type: functional
Rattus norvegicus [12] = assay: post-synaptic dopaminergic effect was assessed by the increase in locomotor activity at 30 min time interval by 133 umol/kg dosage administration; type: functional
Rattus norvegicus [13] = assay: post-synaptic dopaminergic effect was assessed by the increase in locomotor activity at 30 min time interval by 100 umol/kg dosage administration; type: functional
Rattus norvegicus [14] = assay: post-synaptic dopaminergic effect was assessed by the increase in locomotor activity at 30 min time interval by 265 umol/kg dosage administration; type: functional
Rattus norvegicus [15] = assay: post-synaptic dopaminergic effect was assessed by the increase in locomotor activity at 30 min time interval by 10.6 umol/kg dosage administration; type: functional
Rattus norvegicus [16] = assay: post-synaptic dopaminergic effect was assessed by the increase in locomotor activity at 30 min time interval by 1.06 umol/kg dosage administration; type: functional
D(2) dopamine receptor [17] = target: T1, D(2) dopamine receptor; assay: Compound was tested in vivo for binding affinity against D2 receptor using nonradiolabeled 5,6-di-n-Pr-ADTN; type: organism-based
D(2) dopamine receptor [18] = target: T1, D(2) dopamine receptor; assay: Compound was tested in vitro for binding affinity against Dopamine receptor D2 using [3H]-spiperone as radioligand; method in brief: as §1
Rattus norvegicus [19] = assay: post-synaptic dopaminergic effect was assessed by the increase in locomotor activity at 30 min time interval by 50 umol/kg dosage administration; type: functional
Rattus norvegicus [20] = assay: post-synaptic dopaminergic effect was assessed by the increase in locomotor activity at 30 min time interval by 213 umol/kg dosage administration; type: functional
Rattus norvegicus [21] = assay: post-synaptic dopaminergic effect was assessed by the increase in locomotor activity at 30 min time interval by 14 umol/kg dosage administration; type: functional
Rattus norvegicus [22] = assay: post-synaptic dopaminergic effect was assessed by the increase in locomotor activity at 30 min time interval by 7 umol/kg dosage administration; type: functional
Rattus norvegicus [23] = assay: post-synaptic dopaminergic effect was assessed by the increase in locomotor activity at 30 min time interval by 3.3 umol/kg dosage administration; type: functional
Method in brief: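 Test substance dissolved in saline immediately before use, occasionally with a few drops of glacial acetic acid and/or moderate heating; dosing solutions at neutral pH. Locomotor activity is the behavioral read-out of postsynaptic dopamine receptor stimulation.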

T1 sequence (P61169 whole entry): as above

Row | SMILES | IC50 (D(2) dopamine receptor [1]) | IC50 [2] | further results
1 | Oc1cccc2c1CC[C@H]1NCCC[C@H]21 | 1550 nM | 2370 nM | –
2 | Oc1cccc([C@@H]2CCCNC2)c1 | 1750 nM | 15600 nM | ED50 (Rattus norvegicus [3]): inactive; Accumulated counts (Rattus norvegicus [4]): 4
3 | CCCN1CCCC2c3cc(O)ccc3CCC21 (stereo in doubt; form 2) [listing 1 of 2 here] | – | – | ED50 [5]: 0.004 µmol/kg
4 | CCCN1CCC[C@H](c2cccc(O)c2)C1 | – | – | Control [6]: 84%; Accumulated counts (Rattus norvegicus [7]): 78
5 | CCN1CCCC2c3cccc(O)c3CCC21 (racemic) | 102 nM | 236 nM | Control [6]: 54%; Accumulated counts (Rattus norvegicus [8]): 19
6 | CCCCN1CCC[C@@H](c2cccc(O)c2)C1 | 275 nM | 31 nM | Control [6]: 43%; Accumulated counts (Rattus norvegicus [9]): 63
7 | CCCN1CCCC(c2ccc(O)cc2)C1 (stereo not drawn) | 13000 nM | 276 nM | ED50 (Rattus norvegicus [3]): inactive
8 | CC(C)N1CCC[C@H](c2cccc(O)c2)C1 | 12100 nM | 247 nM | Accumulated counts (Rattus norvegicus [9]): 49
9 | Oc1cccc2c1CCC1C2CCCN1CCc1ccccc1 (racemic) | 6 nM | 65 nM | Control [6]: 67%; Accumulated counts (Rattus norvegicus [10]): 143; ED50 [5]: 0.043 µmol/kg
10 | CCCN1CCC[C@H]2c3cccc(O)c3CC[C@@H]21 | 34 nM | 438 nM | Accumulated counts (Rattus norvegicus [8]): 78
11 | CCCN1CCCC2c3ccc(O)cc3CCC21 (racemic; 17) | 730 nM | 10 nM | –
12 | CCCN1CCCC2c3cc(O)ccc3CCC21 (stereo in doubt; form 1) [listing 1 of 2 here] | – | – | ED50 [5]: 0.25 µmol/kg
13 | COc1ccc2c(c1)C1CCCN(CCc3ccccc3)C1CC2 (racemic) | 435 nM | 14 nM | –
14 | CN1CCCC2c3cc(O)ccc3CCC21 (racemic) | 265 nM | 221 nM | Control [6]: 57%; Accumulated counts (Rattus norvegicus [11]): 60; ED50 [5]: 0.4 µmol/kg
15 | CCCN1CCCC2c3cc(O)ccc3CCC21 (racemic; 32) [listing 1 of 2 here] | 6700 nM | 66 nM | –
16 | Oc1ccc2c(c1)C1CCCNC1CC2 (racemic; 31) [listing 1 of 2 here] | – | – | ED50 (Rattus norvegicus [3]): inactive
17 | CN1CCC[C@H](c2cccc(O)c2)C1 | 4120 nM | 373 nM | Accumulated counts (Rattus norvegicus [12]): 88
18 | CN1CCCC2c3cccc(O)c3CCC21 (racemic) | 114 nM | 610 nM | Control [6]: 33%; Accumulated counts (Rattus norvegicus [13]): 40
19 | Oc1cccc([C@H]2CCCNC2)c1 | 435 nM | 4570 nM | Accumulated counts (Rattus norvegicus [14]): 47
20 | CCCCN1CCCC2c3cccc(O)c3CCC21 (racemic) | 38 nM | 23 nM | Control [6]: 57%; Accumulated counts (Rattus norvegicus [8]): 196; ED50 [5]: 0.08 µmol/kg
21 | CN1CCCC(c2cccc(O)c2)C1 (stereo not drawn) | 1950 nM | 1910 nM | Accumulated counts (Rattus norvegicus [13]): 36
22 | Oc1ccc2c(c1)C1CCCN(CCc3ccccc3)C1CC2 (racemic) | 990 nM | 27 nM | ED50 (Rattus norvegicus [3]): inactive; Accumulated counts (Rattus norvegicus [10]): 72
23 | CCCN1CCCC2c3cc(O)ccc3CCC21 (stereo in doubt; form 1) [listing 2 of 2 here] | – | 520 nM | Accumulated counts (Rattus norvegicus [15]): 28
24 | CCCN1CCCC2c3cc(O)ccc3CCC21 (racemic; 21) [listing 1 of 2 here] | – | – | Control [6]: 68%; ED50 [5]: 0.008 µmol/kg
25 | Oc1cccc2c1CC[C@@H]1NCCC[C@@H]21 | 92 nM | 3610 nM | –
26 | Oc1cccc2c1CCC1NCCCC21 (racemic) | 7500 nM | 14900 nM | ED50 (Rattus norvegicus [3]): inactive; Accumulated counts (Rattus norvegicus [11]): 10

Row | SMILES | IC50 (D(2) dopamine receptor [1]) | IC50 [2] | further results
27 | CCN1CCCC2c3cc(O)ccc3CCC21 (racemic) | 110 nM | 70 nM | Control [6]: 57%; Accumulated counts (Rattus norvegicus [16]): 47; ED50 [5]: 0.017 µmol/kg
28 | CCCN1CCCC2c3cccc(O)c3CCC21 (racemic) | – | – | IC50 (D(2) dopamine receptor [17]): 63 nM; Accumulated counts (Rattus norvegicus [8]): 163
29 | CCCN1CCCC2c3ccc(O)cc3CCC21 (racemic; 30) [listing 1 of 2 here] | 13000 nM | 40 nM | –
30 | CCCN1CCCC2c3c(O)cccc3CCC21 (racemic) | 61800 nM | 1930 nM | ED50 (Rattus norvegicus [3]): inactive
31 | CCCN1CCC[C@@H]2c3cccc(O)c3CC[C@@H]21 (racemic) [listing 1 of 2 here] | 2100 nM | 416 nM | –
32 | CCCCN1CCCC2c3cc(O)ccc3CCC21 (racemic; 33) | – | 35 nM | IC50 (D(2) dopamine receptor [18]): 10400 nM
33 | Oc1ccc2c(c1)C1CCCNC1CC2 (racemic; 18) [listing 1 of 2 here] | 895 nM | 1940 nM | Accumulated counts (Rattus norvegicus [11]): 10
34 | Oc1ccc2c(c1)C1CCCNC1CC2 (racemic; 31) [listing 2 of 2 here] | 30400 nM | 11600 nM | –
35 | CCCCN1CCCC2c3cc(O)ccc3CCC21 (racemic; 23) [listing 1 of 2 here] | – | – | ED50 (Rattus norvegicus [3]): inactive
36 | CCCN1CCCC2c3cc(O)ccc3CCC21 (racemic; 32) [listing 2 of 2 here] | – | – | ED50 (Rattus norvegicus [3]): inactive
37 | COc1ccc2c(c1)C1CCCN(Cc3ccccc3)C1CC2 (racemic) | 5520 nM | – | ED50 (Rattus norvegicus [3]): inactive; Accumulated counts (Rattus norvegicus [19]): 21
38 | Oc1ccc2c(c1)C1CCCNC1CC2 (racemic; 18) [listing 2 of 2 here] | – | – | Control [6]: 90%
39 | CCCN1CCC[C@@H](c2cccc(O)c2)C1 [PRECLAMOL] | – | – | Control [6]: 33%; Accumulated counts (Rattus norvegicus [20]): 12
40 | CCCCN1CCCC2c3cc(O)ccc3CCC21 (racemic; 23) [listing 2 of 2 here] | 2990 nM | 10 nM | Accumulated counts (Rattus norvegicus [19]): 75
41 | CCCN1CCC[C@@H]2c3cccc(O)c3CC[C@@H]21 | 160 nM | 48 nM | Accumulated counts (Rattus norvegicus [8]): 59
42 | Oc1cccc([C@H]2CCCN(CCc3ccccc3)C2)c1 | 1240 nM | 8 nM | Accumulated counts (Rattus norvegicus [21]): 26
43 | CCCN1CCC[C@H]2c3cccc(O)c3CC[C@H]21 | > 100000 nM | 197 nM | ED50 (Rattus norvegicus [3]): inactive
44 | CCCN1CCC[C@@H]2c3cccc(O)c3CC[C@@H]21 (racemic) [listing 2 of 2 here] | – | – | ED50 (Rattus norvegicus [3]): inactive
45 | Oc1cccc([C@@H]2CCCN(CCc3ccccc3)C2)c1 | 44 nM | 16 nM | Accumulated counts (Rattus norvegicus [22]): 71
46 | CCCN1CCCC2c3ccc(O)cc3CCC21 (racemic; 30) [listing 2 of 2 here] | – | – | ED50 (Rattus norvegicus [3]): inactive
47 | CCCN1CCCC2c3cc(O)ccc3CCC21 (racemic; 21) [listing 2 of 2 here] | 101 nM | 19 nM | Accumulated counts (Rattus norvegicus [16]): 188
48 | CCCCN1CCCC2c3cc(OC)ccc3CCC21 (racemic) | 3840 nM | 5 nM | ED50 (Rattus norvegicus [3]): inactive; Accumulated counts (Rattus norvegicus [19]): 135
49 | CCCN1CCCC2c3cc(O)ccc3CCC21 (stereo in doubt; form 2) [listing 2 of 2 here] | 25 nM | 21 nM | Accumulated counts (Rattus norvegicus [16]): 155
50 | CCCCN1CCC[C@H](c2cccc(O)c2)C1 | 2670 nM | 9 nM | Control [6]: 74%; Accumulated counts (Rattus norvegicus [21]): 180
51 | CC(C)N1CCC[C@@H](c2cccc(O)c2)C1 | 355 nM | 208 nM | Accumulated counts (Rattus norvegicus [23]): 38
52 | Oc1ccc2c(c1)C1CCCN(Cc3ccccc3)C1CC2 (racemic) | 3440 nM | 11 nM | ED50 (Rattus norvegicus [3]): inactive; Accumulated counts (Rattus norvegicus [19]): 78
